Measured values from ChEMBL document CHEMBL5154715, “Phenolic Lipids Derived from Cashew Nut Shell Liquid to Treat Metabolic Diseases” (J Med Chem, 2022).
Activity calls are given as the source filed them. No cut-off for these calls is given here.

Assays:
[1] = target: T1, Peroxisome proliferator-activated receptor alpha (Homo sapiens, UniProt Q07869); experiment: Agonist activity at human PPARalpha expressed in HEK293 cells by luciferase/beta-galactosidase reporter gene assay; type: cell-based
T1 sequence (Q07869 whole entry): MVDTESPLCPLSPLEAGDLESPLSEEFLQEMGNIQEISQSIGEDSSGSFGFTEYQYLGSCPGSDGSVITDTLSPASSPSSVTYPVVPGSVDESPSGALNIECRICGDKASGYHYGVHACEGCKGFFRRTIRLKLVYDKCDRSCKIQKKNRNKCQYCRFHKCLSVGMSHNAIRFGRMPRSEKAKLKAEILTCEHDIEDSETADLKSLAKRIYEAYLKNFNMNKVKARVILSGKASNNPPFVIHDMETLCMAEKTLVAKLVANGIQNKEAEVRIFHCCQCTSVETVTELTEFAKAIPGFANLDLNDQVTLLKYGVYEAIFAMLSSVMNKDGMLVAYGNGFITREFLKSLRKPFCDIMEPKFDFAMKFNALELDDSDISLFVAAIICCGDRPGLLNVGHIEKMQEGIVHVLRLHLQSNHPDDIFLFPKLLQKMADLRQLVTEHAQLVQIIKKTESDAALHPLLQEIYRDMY
Method in brief: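 HEK293 cells in charcoal-stripped FBS, calcium phosphate co-transfected with GAL4-hPPAR LBD fusion, UAS-luciferase and β-galactosidase. Ligand added 6–8 h post transfection, full dose–response, harvested 14–16 h later. Luciferase normalized to β-galactosidase.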

[2] = target: T2, Peroxisome proliferator-activated receptor alpha (Homo sapiens) (UniProt Q07869); experiment: Agonist activity at human PPARalpha transfected in HEK293 cells assessed as relative luciferase unit at 50 uM measured after 16 hrs by luciferase reporter gene assay; type: cell-based; settings: filed as agonist
T2 sequence (whole entry): T1 sequence (Q07869 whole entry)
Method in brief: (§1)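 GAL4-hPPAR (α or γ) plus UAS-luciferase and β-galactosidase transiently co-transfected into HEK293 cells, then treated with 50 μM compound for 16 h. RLU = luciferase/β-galactosidase × time, vehicle (DMSO) set to 1. Mean ± SD, N = 3; one-way ANOVA with Holm–Šidák vs vehicle.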

[3] = Metabolic stability in C57BL/6 mouse liver microsomes assessed as parent compound remaining incubated for 120 mins; type: ADME, Microsome; settings: read-out: Stability
[4] = target: T2, Peroxisome proliferator-activated receptor alpha (Homo sapiens); experiment: Stabilization of human PPARalpha LBD assessed as change in melting temperature at 25 uM by thermal shift assay
Method in brief: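 Purified hPPAR LBD at 1 mg/mL (∼25 μM) with ligand (α-LBD at 25 μM; γ- and δ-LBD at 50 μM). Static light scattering at 473 nm from 25 to 70 °C in 0.5 °C steps, 1 °C/min. Tm from four-parameter fit; ΔTm relative to DMSO; mean ± SEM, N = 3.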

[5] = target: T3, Peroxisome proliferator-activated receptor gamma (Homo sapiens) (UniProt P37231); experiment: Agonist activity at human PPARgamma transfected in HEK293 cells assessed as relative luciferase unit at 50 uM measured after 16 hrs by luciferase reporter gene assay; type: cell-based; settings: filed as agonist; method in brief: as §1
T3 sequence (whole entry): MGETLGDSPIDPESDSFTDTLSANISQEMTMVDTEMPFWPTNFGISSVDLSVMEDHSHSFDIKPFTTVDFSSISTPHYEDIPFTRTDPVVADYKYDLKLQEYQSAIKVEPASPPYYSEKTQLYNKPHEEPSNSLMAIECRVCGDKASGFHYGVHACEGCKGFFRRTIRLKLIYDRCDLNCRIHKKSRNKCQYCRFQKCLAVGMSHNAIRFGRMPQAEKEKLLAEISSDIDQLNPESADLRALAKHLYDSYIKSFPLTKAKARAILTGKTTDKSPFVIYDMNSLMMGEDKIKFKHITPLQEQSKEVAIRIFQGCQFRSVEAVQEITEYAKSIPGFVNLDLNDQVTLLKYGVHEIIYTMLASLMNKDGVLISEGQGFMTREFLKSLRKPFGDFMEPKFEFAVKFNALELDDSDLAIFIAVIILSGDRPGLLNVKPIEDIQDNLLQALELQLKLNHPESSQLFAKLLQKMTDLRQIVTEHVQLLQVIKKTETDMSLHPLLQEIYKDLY

[6] = target: T4, Peroxisome proliferator-activated receptor delta (Homo sapiens) (UniProt Q03181)
T4 sequence (whole entry): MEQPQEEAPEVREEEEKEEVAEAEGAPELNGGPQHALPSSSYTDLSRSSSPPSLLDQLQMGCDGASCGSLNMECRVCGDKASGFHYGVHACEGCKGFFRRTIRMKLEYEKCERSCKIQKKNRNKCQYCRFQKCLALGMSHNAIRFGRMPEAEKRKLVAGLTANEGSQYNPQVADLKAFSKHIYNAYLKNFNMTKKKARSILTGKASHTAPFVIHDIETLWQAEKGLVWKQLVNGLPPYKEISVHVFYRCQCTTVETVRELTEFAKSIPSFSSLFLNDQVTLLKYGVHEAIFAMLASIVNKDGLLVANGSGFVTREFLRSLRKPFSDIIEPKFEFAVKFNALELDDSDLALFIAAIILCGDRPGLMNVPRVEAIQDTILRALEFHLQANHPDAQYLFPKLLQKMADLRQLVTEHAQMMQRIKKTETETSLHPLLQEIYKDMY

[7] = target: T4, Peroxisome proliferator-activated receptor delta (Homo sapiens); experiment: Stabilization of human PPARdelta LBD assessed as change in melting temperature at 50 uM by thermal shift assay
[8] = target: T3, Peroxisome proliferator-activated receptor gamma (Homo sapiens); experiment: Stabilization of human PPARgamma LBD assessed as change in melting temperature at 50 uM by thermal shift assay

| Compound | EC50 [1] [nM] | Activity [2] | remaining at 2 h [3] [%] | ΔTm [4] [°C] | Activity [5] | EC50 ([6]; HEK293, filed as agonist) [µM] | ΔTm [7] [°C] | ΔTm [8] [°C] | EC50 ([6]; HEK293) [µM] |
| --- | --- | --- | --- | --- | --- | --- | --- | --- | --- |
| CCCCCC/C=C\CCCCCCCc1cccc(OC(C)(C)C(=O)O)c1 | 700 | Active | 90 | 3.8 | Active | 21 | 6.8 | 5.6 |  |
| CCCCCCCCCCCCCCCc1cccc(OC(C)(C)C(=O)O)c1 | 500 | Active | 79 | 10.8 | Active | 33 | 11.3 | 6.3 |  |
| CCCCCCCCCCCCCCCc1cccc(OC(C)=O)c1C(=O)O | 2400 | Active | 0 | 17.4 | Active |  | 12 | 4.4 | > 50 |
